Bioassay records from PubChem.
Hits are enriched below; roughly 2.9% of the tested compounds scored in any of these assays.
SENP8 block-1: human SENP8 protease inhibitors, primary screen, biochemical, fluorescence, Nedd8 protein substrate, uHTS. recombinant SENP8. inhibition, % at 20 µM. 0.64% of 360,000 active. AID 602440, 2012; in the data active = inhibition mostly above about 40%, no sharp cut-off; inactive = mostly below about 27%
SENP7 block: SENP7 protease inhibitors, primary screen, biochemical, luminescence, uHTS; recombinant SENP7, Z-RLRGG-aminoluciferin luminescence, 40 min; 1.5% of 330,000 active; AID 434973, 2010; Sentrin-specific protease 7 (Homo sapiens), Q9BQF6; inhibition, % at 5 µM;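 active = inhibition above about 50% at the single test dose, limit read from the data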;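 also: plate controls were DMSO with enzyme for no effect and no enzyme buffer wells for full effect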
SENP6 inh: SENP6 protease inhibitors, primary screen, biochemical, luminescence, uHTS; inhibition, % at 10 µM; 1.8% of 330,000 active; Recombinant SENP6 catalytic domain, aminoluciferin luminescence; Sentrin-specific protease 6 (Homo sapiens), Q9GZR1;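 active = inhibition above about 50% at the single tested dose, limit read from the data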;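 also: plate controls were DMSO wells with enzyme for no effect and DMSO wells lacking enzyme for full effect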
SENP8 block-2: SENP8 protease inhibitors, primary screen, biochemical, luminescence. Sentrin-specific protease 8 (Homo sapiens), Q96LD8. purified SENP8, Z-RLRGG-aminoluciferin cleavage. inhibition, % at 10 µM. 1.2% of 330,000 active. AID 2540, 2010; in the data active = inhibition above about 50%
SENP1 inh: human SENP1 catalytic domain inhibitors, primary screen, biochemical, FRET, uHTS | Sentrin-specific protease 1 (Homo sapiens), Q9P0U3 | recombinant SENP1 catalytic domain, CyPet-SUMO1-YPet FRET cleavage | inhibition, % at 10 µM | 0.21% of 360,000 active | AID 624204, 2012;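 active = inhibition at least 30% at 10 µM, raw YFP signal under a set limit, fluorescence ratio 0.5 to 1.5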;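 also: 0% = enzyme with DMSO and 100% = no enzyme wells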
Target sequence (Q9P0U3 419-644 limits assumed): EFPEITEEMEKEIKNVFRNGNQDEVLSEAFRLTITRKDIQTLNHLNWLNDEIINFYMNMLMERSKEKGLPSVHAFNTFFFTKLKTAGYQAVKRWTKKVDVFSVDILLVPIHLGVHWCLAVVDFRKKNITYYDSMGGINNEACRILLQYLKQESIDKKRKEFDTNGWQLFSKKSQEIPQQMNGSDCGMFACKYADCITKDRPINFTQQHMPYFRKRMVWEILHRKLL
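Material: hSENP1 catalytic domain, recombinant; medium: Tris pH 8 with BME, BSA, NP40 and catalase; compound: single concentration of 10 µM compound, 0.5% DMSO final; technique: FRET read of cyan and yellow fluorescence; timing: 50 min enzyme reaction, room temperature, light-protected; reagent: SFCypet-SUMO1-SFYpet substrate at 25 nM; control set: no-enzyme low, enzyme-DMSO high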
HSP90 refold inh: HSP90 inhibitors, primary screen, cell lysate, luminescence; inhibition, % at 5.6 µM; 0.91% of 290,000 active; Heat shock protein HSP 90 (rabbit reticulocyte lysate; luciferase refolding); Rabbit reticulocyte lysate, luciferase refolding luminescence, 3 h;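 active = inhibition above the screen-wide mean plus 3 SD, computed separately per campaign, cut at about 16% in these data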;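 also: 0% = DMSO wells and 100% = 60 µM geldanamycin wells; inhibitors lower the luminescence because luciferase stays unfolded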
SENP8 confirm: SENP8 protease inhibitors, retest, confirmation, biochemical, luminescence, single concentration | shares compounds with SENP7 block | Recombinant SENP8, Z-RLRGG-aminoluciferin luminescence, 60 min | inhibition, % at 12.5 µM | 40% of 6,200 active;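 active = mean inhibition across replicates above about 50%, limit read from the data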
SENP6 confirm: SENP6 protease inhibitors, confirmation, biochemical, luminescence, single concentration | 58% of 6,200 active | shares compounds with SENP7 block | inhibition, % at 12.5 µM | recombinant SENP6, Z-RLRGG-aminoluciferin luminescence
SENP7 confirm: SENP7 protease inhibitors, retest, confirmation, biochemical, luminescence, single concentration; shares compounds with SENP7 block; AID 488917, 2010; recombinant SENP7, Z-RLRGG-aminoluciferin luminescence, 40 min; inhibition, % at 12.5 µM; 69% of 6,200 active
Casp3 select: caspase-3 protease inhibitors, confirmation, selectivity assay for SENP inhibitor project, biochemical, single concentration. shares compounds with SENP7 block. purified caspase-3, Z-DEVD-aminoluciferin luminescence, 60 min. inhibition, % at 12.5 µM. 60% of 6,200 active. AID 488918, 2010;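 active = mean inhibition above about 50%, limit read from the data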;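 also: plate controls were enzyme with DMSO for no effect and wells without caspase-3 for full effect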
Target sequence (P42574 28-227 limits assumed): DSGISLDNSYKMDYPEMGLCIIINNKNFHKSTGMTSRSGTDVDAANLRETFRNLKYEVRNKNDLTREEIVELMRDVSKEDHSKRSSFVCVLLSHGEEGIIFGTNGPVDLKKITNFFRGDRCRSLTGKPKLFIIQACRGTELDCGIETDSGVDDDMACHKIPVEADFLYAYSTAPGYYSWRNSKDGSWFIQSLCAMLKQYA
SENP luc ctr: luminescence interference (SENP counter-screen); inhibition, % at 12.5 µM; shares compounds with SENP7 block; 39% of 6,200 active; Pre-incubated SENP8/Z-RLRGG-aminoluciferin, luciferase luminescence interference;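 active = mean inhibition above about 50% when retested at one dose, limit read from the data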;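 also: plate controls were DMSO wells with completed reaction for no effect and substrate without enzyme for full effect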
* hit, by the source's call; i = inactive; . = no result shown.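 The calls were made as follows, unless noted: active = mean inhibition above about 50% in the one-dose retest (limit read from the data); inactive = the rest.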

SMILES	SENP8 block-1	SENP7 block	SENP6 inh	SENP8 block-2	SENP1 inh	HSP90 refold inh	SENP8 confirm	SENP6 confirm	SENP7 confirm	Casp3 select	SENP luc ctr
Cc1ccc(NC(=O)c2sc(N)nc2C)cc1	17	32	0	13	2	-3	.	.	.	.	.
CCOc1ccc(NC(=O)CN2CCN(C(=O)C3CCCO3)CC2)cc1 (stereo not drawn)	10	-10	-7	-7	2	-4	.	.	.	.	.
Cc1ccc(C)c2c1CCCC2=O	6	.	.	.	1	.	.	.	.	.	.
CSc1ncccc1C(=O)OCc1ccccc1F	16	43	72*	50*	2	-1	53*	55*	79*	51*	56*
O=C(Nc1ccc(C#Cc2ccccc2)cc1)C1CC1	8	68*	47	26	1	-3	9	40	64*	26	5
O=C(NCc1csc2ccccc12)Nc1cc(Cl)cc(Cl)c1	28	-4	-2	-6	-1	-5	.	.	.	.	.
CCOc1ccc(-n2cc(-c3ccc(OC)c(OC)c3)[nH]c2=S)cc1	0	-1	73*	53*	0	2	7	46	36	23	12
O=C(CCC(=O)c1ccc(Cl)cc1)OCn1nnc2ccccc2c1=O	10	2	9	2	1	.	.	.	.	.	.
NC(=O)c1c(NC(=O)c2cc3ccccc3o2)sc2c1CCC2	-438	38	60*	25	-36	3	14	17	67*	36	18
COc1ccc(NC(=O)Nc2ccc(F)cc2F)c(C)c1	18	4	-3	1	1	2	.	.	.	.	.
c1ccc(CSc2nc3ccccc3[nH]2)cc1	17	77*	-13	69*	2	3	62*	72*	94*	80*	24
CCN(CC)C(=O)CSc1ncnc2c(-c3cccs3)nsc12	i	35	57*	21	-25	-1	15	8	7	8	-4
Cc1cccc(Nc2nn3c(=O)c4ccccc4nc3s2)c1	-23	-5	-3	-11	0	-2	.	.	.	.	.
CC1(C)CC(=O)C(N=Nc2cccc([N+](=O)[O-])c2)=C(O)C1	20	45	25	16	-3	2	.	.	.	.	.
Cc1cc(C)c(NC(=O)CNC(=O)CN(C)Cc2ccc(Br)s2)c(C)c1	1	3	-11	1	1	.	.	.	.	.	.
Cc1cccc(S(=O)(=O)N(C)C[C@@H]2OCc3cnnn3CCCC(=O)N([C@@H](C)CO)C[C@@H]2C)c1	-10	.	.	.	0	.	.	.	.	.	.
COc1cc(/C=N\NC(=O)CC#N)ccc1OC/C=C/c1ccccc1	-41	10	-3	-1	-2	0	.	.	.	.	.
Cc1cc(C)c(NC(=O)CSc2nnc(-c3ccncc3)n2Cc2ccco2)c(C)c1	11	70*	-27	-7	1	1	7	8	1	4	2
